Laboratory results from ChEMBL document CHEMBL1811874, “The effect of sulfonate leaving groups on the hypoxia-selective toxicity of nitro analogs of the duocarmycins” (Bioorg Med Chem, 2011).
pIC50: −log10 of the molar value. ≈ marks a conversion by molar mass, not a printed value.

Columns and labels:
[1] = tested on: SK-OV-3; assay: Cytotoxicity against human SKOV3 cells assessed as reduction of cell density incubated for 4 hrs in hypoxic (anoxic) condition measured 5 days post dose by SRB assay; format: functional, cell-based
How it was run: (§1)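 Log-phase monolayers given a 4 h drug exposure under aerobic (20% O₂) or anoxic (<20 ppm O₂) conditions. Cells were then stained with sulforhodamine B 5 days later. IC50 was interpolated as the concentration that cut cell density to 50% of same-plate controls. Values are means of two to seven experiments.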

[2] = tested on: SK-OV-3; assay: Cytotoxicity against human SKOV3 cells assessed as reduction of cell density incubated for 4 hrs in oxic (aerobic) condition measured 5 days post dose by SRB assay; format: functional, cell-based; how it was run: as §1
[3] = Solubility in alphaMEM culture medium containing 5% FCS at 22 degC; format: physicochemical
How it was run: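 Solubility was measured in αMEM with 5% FCS, equilibrated with 5% CO₂/air, at 22 °C.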

[4] = tested on: SK-OV-3; assay: Hypoxic cytotoxicity ratio, ratio of IC50 for human SKOV3 cells in oxic (aerobic) condition to IC50 for human SKOV3 cells in hypoxic (anoxic) conditions; format: functional
How it was run: (§2)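 HCR was calculated as IC50(oxic)/IC50(hypoxic) after 4 h drug exposure at 20% O₂ or <20 ppm O₂, with SRB read-out 5 days later.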

[5] = tested on: A549; assay: Cytotoxicity against human A549 cells after 24 hrs; format: functional, cell-based; settings: A549, 24 h
[6] = tested on: HT-29; assay: Hypoxic cytotoxicity ratio, ratio of IC50 for human HT-29 cells in oxic (aerobic) condition to IC50 for human HT-29 cells in hypoxic (anoxic) conditions; format: functional; how it was run: as §2
[7] = tested on: HT-29; assay: Cytotoxicity against human HT-29 cells assessed as reduction of cell density incubated for 4 hrs in oxic (aerobic) condition measured 5 days post dose by SRB assay; format: functional, cell-based; how it was run: as §1
[8] = tested on: HT-29; assay: Cytotoxicity against human HT-29 cells assessed as reduction of cell density incubated for 4 hrs in hypoxic (anoxic) condition measured 5 days post dose by SRB assay; format: functional, cell-based; how it was run: as §1
[9] = Cytotoxicity against human H1299 cells assessed as reduction of cell density incubated for 4 hrs in oxic (aerobic) condition measured 5 days post dose by SRB assay; format: functional, cell-based; settings: NCI-H1299; how it was run: as §1
[10] = tested on: NCI-H460; assay: Cytotoxicity against human H460 cells assessed as reduction of cell density incubated for 4 hrs in oxic (aerobic) condition measured 5 days post dose by SRB assay; format: functional, cell-based; how it was run: as §1
[11] = tested on: NCI-H460; assay: Cytotoxicity against human H460 cells assessed as reduction of cell density incubated for 4 hrs in hypoxic (anoxic) condition measured 5 days post dose by SRB assay; format: functional, cell-based; how it was run: as §1
[12] = tested on: A-375; assay: Hypoxic cytotoxicity ratio, ratio of IC50 for human A375 cells in oxic (aerobic) condition to IC50 for human A375 cells in hypoxic (anoxic) conditions; format: functional; how it was run: as §2
[13] = tested on: HCT-116; assay: Cytotoxicity against human HCT116 cells assessed as reduction of cell density incubated for 4 hrs in hypoxic (anoxic) condition measured 5 days post dose by SRB assay; format: functional, cell-based; how it was run: as §1
[14] = tested on: A549; assay: Hypoxic cytotoxicity ratio, ratio of IC50 for human A549 cells ells over-expressing human NADPH/cytochrome P450 oxidoreductase in oxic (aerobic) condition to IC50 for human A549 cells ells over-expressing human NADPH/cytochrome P450 oxidoreductase in hypoxic (anoxic) conditions; format: functional; how it was run: as §2
[15] = tested on: A549; assay: Cytotoxicity against human A549 cells assessed as reduction of cell density incubated for 4 hrs in oxic (aerobic) condition measured 5 days post dose by SRB assay; format: functional, cell-based; how it was run: as §1
[16] = tested on: A549; assay: Cytotoxicity against human A549 cells over-expressing human NADPH/cytochrome P450 oxidoreductase assessed as reduction of cell density incubated for 4 hrs in oxic (aerobic) condition measured 5 days post dose by SRB assay; format: functional, cell-based; how it was run: as §1
[17] = Hypoxic cytotoxicity ratio, ratio of IC50 for human H1299 cells in oxic (aerobic) condition to IC50 for human H1299 cells in hypoxic (anoxic) conditions; format: functional, NCI-H1299; how it was run: as §2
[18] = tested on: PC-3; assay: Cytotoxicity against human PC3 cells assessed as reduction of cell density incubated for 4 hrs in hypoxic (anoxic) condition measured 5 days post dose by SRB assay; format: functional, cell-based; how it was run: as §1
[19] = tested on: C-33-A; assay: Cytotoxicity against human C33A cells assessed as reduction of cell density incubated for 4 hrs in oxic (aerobic) condition measured 5 days post dose by SRB assay; format: functional, cell-based; how it was run: as §1
[20] = tested on: SiHa; assay: Cytotoxicity against human SiHa cells assessed as reduction of cell density incubated for 4 hrs in oxic (aerobic) condition measured 5 days post dose by SRB assay; format: functional, cell-based; how it was run: as §1
[21] = Cytotoxicity against human H1299 cells assessed as reduction of cell density incubated for 4 hrs in hypoxic (anoxic) condition measured 5 days post dose by SRB assay; format: functional, cell-based; settings: NCI-H1299; how it was run: as §1
[22] = tested on: HCT-116; assay: Cytotoxicity against human HCT116 cells assessed as reduction of cell density incubated for 4 hrs in oxic (aerobic) condition measured 5 days post dose by SRB assay; format: functional, cell-based; how it was run: as §1
[23] = tested on: C-33-A; assay: Hypoxic cytotoxicity ratio, ratio of IC50 for human C33A cells in oxic (aerobic) condition to IC50 for human C33A cells in hypoxic (anoxic) conditions; format: functional; how it was run: as §2
[24] = tested on: A549; assay: Cytotoxicity against human A549 cells ells over-expressing human NADPH/cytochrome P450 oxidoreductase assessed as reduction of cell density incubated for 4 hrs in hypoxic (anoxic) condition measured 5 days post dose by SRB assay; format: functional, cell-based; how it was run: as §1
[25] = tested on: A549; assay: Cytotoxicity against human A549 cells assessed as reduction of cell density incubated for 4 hrs in hypoxic (anoxic) condition measured 5 days post dose by SRB assay; format: functional, cell-based; how it was run: as §1
[26] = tested on: PC-3; assay: Hypoxic cytotoxicity ratio, ratio of IC50 for human PC3 cells in oxic (aerobic) condition to IC50 for human PC3 cells in hypoxic (anoxic) conditions; format: functional; how it was run: as §2
[27] = tested on: PC-3; assay: Cytotoxicity against human PC3 cells assessed as reduction of cell density incubated for 4 hrs in oxic (aerobic) condition measured 5 days post dose by SRB assay; format: functional, cell-based; how it was run: as §1
[28] = tested on: HCT-116; assay: Hypoxic cytotoxicity ratio, ratio of IC50 for human HCT116 cells in oxic (aerobic) condition to IC50 for human HCT116 cells in hypoxic (anoxic) conditions; format: functional; how it was run: as §2
[29] = tested on: A549; assay: Hypoxic cytotoxicity ratio, ratio of IC50 for human A549 cells in oxic (aerobic) condition to IC50 for human A549 cells in hypoxic (anoxic) conditions; format: functional; how it was run: as §2
[30] = tested on: NCI-H460; assay: Hypoxic cytotoxicity ratio, ratio of IC50 for human H460 cells in oxic (aerobic) condition to IC50 for human H460 cells in hypoxic (anoxic) conditions; format: functional; how it was run: as §2
[31] = tested on: A-375; assay: Cytotoxicity against human A375 cells assessed as reduction of cell density incubated for 4 hrs in hypoxic (anoxic) condition measured 5 days post dose by SRB assay; format: functional, cell-based; how it was run: as §1
[32] = tested on: A-375; assay: Cytotoxicity against human A375 cells assessed as reduction of cell density incubated for 4 hrs in oxic (aerobic) condition measured 5 days post dose by SRB assay; format: functional, cell-based; how it was run: as §1
[33] = tested on: C-33-A; assay: Cytotoxicity against human C33A cells assessed as reduction of cell density incubated for 4 hrs in hypoxic (anoxic) condition measured 5 days post dose by SRB assay; format: functional, cell-based; how it was run: as §1
[34] = tested on: SiHa; assay: Hypoxic cytotoxicity ratio, ratio of IC50 for human SiHa cells in oxic (aerobic) condition to IC50 for human SiHa cells in hypoxic (anoxic) conditions; format: functional; how it was run: as §2
[35] = tested on: SiHa; assay: Cytotoxicity against human SiHa cells assessed as reduction of cell density incubated for 4 hrs in hypoxic (anoxic) condition measured 5 days post dose by SRB assay; format: functional, cell-based; how it was run: as §1

COc1cc2cc(C(=O)N3CC(COS(=O)(=O)C4CCCCC4)c4c3cc(N)c3ccccc43)[nH]c2c(OC)c1OC (stereo not drawn)
pIC50 [1]: 8.19
pIC50 [2]: 8.31
solubility [3]: 37 µM (≈ 22 µg/mL)
Ratio IC50 [4]: 1

CN(C)CCOc1ccc2[nH]c(C(=O)N3C[C@@H](CCl)c4c3cc(O)c3ccccc43)cc2c1
pIC50 [5]: 10.59

O=C(c1cc2cc(OCCO)ccc2[nH]1)N1CC(CCl)c2c1cc([N+](=O)[O-])c1ccccc21 (stereo not drawn)
Ratio IC50 [6]: 1.1
pIC50 [7]: 5.18
pIC50 [1]: 5.48
pIC50 [2]: 5.03
solubility [3]: 13 µM (≈ 6.06 µg/mL)
Ratio IC50 [4]: 3.8
pIC50 [8]: 5.24

COc1ccc2[nH]c(C(=O)N3CC(CCl)c4c3cc([N+](=O)[O-])c3ccccc43)cc2c1 (stereo not drawn)
Ratio IC50 [6]: 7.4
pIC50 [7]: 5.01
pIC50 [1]: 5.81
pIC50 [2]: 5.32
solubility [3]: 38 µM (≈ 16.6 µg/mL)
Ratio IC50 [4]: 3.1
pIC50 [8]: 5.89

COc1ccc(/C=C/C(=O)N2CC(CCl)c3c2cc([N+](=O)[O-])c2ccccc32)cc1O (stereo not drawn)
Ratio IC50 [6]: 4.5
pIC50 [7]: 5.77
pIC50 [1]: 6.40
pIC50 [2]: 6.05
solubility [3]: 9 µM (≈ 3.95 µg/mL)
Ratio IC50 [4]: 3.3
pIC50 [8]: 6.23

COc1cc2cc(C(=O)N3CC(COS(C)(=O)=O)c4c3cc([N+](=O)[O-])c3ccccc43)[nH]c2c(OC)c1OC (stereo not drawn)
Ratio IC50 [6]: 4.6
pIC50 [7]: 5.82
pIC50 [1]: 6.85
pIC50 [2]: 5.66
solubility [3]: 69 µM (≈ 38.3 µg/mL)
Ratio IC50 [4]: 39
pIC50 [8]: 6.51

COc1cc2cc(C(=O)N3CC(COS(=O)(=O)C4CCCCC4)c4c3cc([N+](=O)[O-])c3ccccc43)[nH]c2c(OC)c1OC (stereo not drawn)
Ratio IC50 [6]: 26
pIC50 [7]: 5.00
pIC50 [1]: 6.72
pIC50 [2]: 4.80
solubility [3]: 70 µM (≈ 43.7 µg/mL)
Ratio IC50 [4]: 146
pIC50 [8]: 6.36

CN(C)CCOc1ccc2[nH]c(C(=O)N3CC(COS(=O)(=O)C4CCCCC4)c4c3cc([N+](=O)[O-])c3ccccc43)cc2c1 (stereo not drawn)
Ratio IC50 [6]: 2.3
pIC50 [7]: 6.39
pIC50 [1]: 6.52
pIC50 [2]: 6.33
solubility [3]: 22 µM (≈ 13.7 µg/mL)
Ratio IC50 [4]: 1.5
pIC50 [8]: 6.70

COc1cc2cc(C(=O)N3CC(COS(=O)(=O)Cc4ccccc4)c4c3cc([N+](=O)[O-])c3ccccc43)[nH]c2c(OC)c1OC (stereo not drawn)
pIC50 [9]: 6.29
pIC50 [10]: 6.60
Ratio IC50 [6]: 37
pIC50 [11]: 7.00
pIC50 [7]: 5.01
Ratio IC50 [12]: 4.12
pIC50 [13]: 7.30
Ratio IC50 [14]: 16.5
pIC50 [1]: 7.09
pIC50 [15]: 5.97
pIC50 [16]: 6.03
Ratio IC50 [17]: 3.6
pIC50 [2]: 4.92
pIC50 [18]: 6.68
pIC50 [19]: 6.37
pIC50 [20]: 5.52
pIC50 [21]: 6.80
pIC50 [22]: 6.28
Ratio IC50 [23]: 15.6
solubility [3]: 17 µM (≈ 10.7 µg/mL)
pIC50 [24]: 7.02
Ratio IC50 [4]: 246
pIC50 [25]: 6.40
Ratio IC50 [26]: 10.2
pIC50 [27]: 5.72
Ratio IC50 [28]: 12.1
pIC50 [8]: 6.44
Ratio IC50 [29]: 3.73
Ratio IC50 [30]: 7.19
pIC50 [31]: 6.39
pIC50 [32]: 5.91
pIC50 [33]: 7.48
Ratio IC50 [34]: 30.1
pIC50 [35]: 6.35

CN(C)CCOc1ccc2[nH]c(C(=O)N3CC(COS(=O)(=O)Cc4ccccc4)c4c3cc([N+](=O)[O-])c3ccccc43)cc2c1 (stereo not drawn)
Ratio IC50 [6]: 4
pIC50 [7]: 6.62
pIC50 [1]: 6.82
pIC50 [2]: 6.57
solubility [3]: 91 µM (≈ 57.2 µg/mL)
Ratio IC50 [4]: 1.8
pIC50 [8]: 7.10
